Reference: ChEMBL document CHEMBL3085754, “Clicking 3'-azidothymidine into novel potent inhibitors of human immunodeficiency virus” (J Med Chem, 2013)
Calls of active or inactive are those of the source. The rule behind the calls is not given here.

Assays:
[1] = Therapeutic index, ratio of CC50 for human CEM-SS cells to EC50 for Human immunodeficiency virus 1 3B; format: cell-based; conditions: read-out: Ratio CC50/EC50
[2] = system: Human immunodeficiency virus 1; experiment: Antiviral activity against Human immunodeficiency virus 1 3B infected in human CEM-SS cells assessed as inhibition of virus-induced cytopathic effect after 6 days by MTS assay; format: functional, organism-based; conditions: 144 h
CEM-SS [3] = experiment: Cytotoxicity against human CEM-SS cells assessed as cell viability at 10 uM after 6 days by MTS assay relative to control; format: cell-based; conditions: 144 h
[4] = system: Human immunodeficiency virus 1; experiment: Ratio of EC50 for AZT-resistant Human immunodeficiency virus 1 to EC50 for wild type Human immunodeficiency virus 1 expressing p24; format: functional
CEM-SS [5] = experiment: (§1) Cytotoxicity against human CEM-SS cells assessed as cell viability after 6 days by MTS assay; format: cell-based; conditions: cem-ss, 144 h
[6] = system: Human immunodeficiency virus 1; experiment: Antiviral activity against AZT-resistant Human immunodeficiency virus 1 expressing D67N/K70R/T215F/K219Q reverse transcriptase mutation; format: functional, organism-based
[7] = system: Human immunodeficiency virus 1; experiment: Antiviral activity against NNRTI-resistant Human immunodeficiency virus 1; format: functional, organism-based
[8] = system: Human immunodeficiency virus 1; experiment: Antiviral activity against wild type Human immunodeficiency virus 1 expressing p24 infected in human HeLa P4/R5 cells preincubated for 16 hrs prior to virus infection measured after 48 hrs by beta-galactosidase-based single replication cycle assay; format: functional, organism-based; conditions: for EC50: Human immunodeficiency virus 1, P4/R5
Method in brief: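 P4R5 indicator cells express CD4, CXCR4, CCR5 and an HIV LTR-driven β-galactosidase reporter, and were kept in DMEM/10% FBS with puromycin. Cells were seeded at 5×10^3 per well and exposed to varying drug concentrations for 16 h. They were then inoculated with 25 ng HIV-1 p24 per well. Infection was quantified 48 h post-infection by fluorescence-based β-galactosidase detection.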

[9] = system: Human immunodeficiency virus 1; experiment: Ratio of EC50 for NNRTI-resistant Human immunodeficiency virus 1 to EC50 for wild type Human immunodeficiency virus 1 expressing p24; format: functional
[10] = system: Human immunodeficiency virus 1; experiment: Antiviral activity against Human immunodeficiency virus 1 3B infected in human CEM-SS cells assessed as inhibition of virus-induced cytopathic effect at 10 uM after 6 days by MTS assay relative to control; format: functional; conditions: 144 h
[11] = target: Human immunodeficiency virus type 1 reverse transcriptase (Human immunodeficiency virus 1, UniProt Q72547); experiment: Inhibition of HIV1 reverse transcriptase-mediated [H3]TTP incorporation into poly(rA)-oligo(dT)16 DNA preincubated for 5 mins prior to primer/template and substrate addition by liquid scintillation spectrometric analysis
Method in brief: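 10 nM wt HIV-1 RT preincubated 5 min with inhibitor in DMSO (1% final), then 40 nM poly(rA)-oligo(dT)16 and 10 μM [3H]TTP added. Buffer 50 mM Tris-HCl pH 8.0, 60 mM KCl, 10 mM MgCl2; 20 min at 37°C. Quenched with cold 10% TCA/20 mM pyrophosphate, glass-fibre filtered, washed with TCA and ethanol, incorporation counted by liquid scintillation.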

[12] = target: Human immunodeficiency virus type 1 reverse transcriptase (Human immunodeficiency virus 1) (UniProt Q72547); experiment: Binding affinity to HIV1 reverse transcriptase assessed as compound-terminated template/primer translocation from N-site to P-site of enzyme preincubated for 20 mins prior to TTP addition measured after 10 mins by gel electrophoretic analysis
Method in brief: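 50 nM 32P-labelled primer/RNA template with 300 nM RT in 120 mM Na cacodylate pH 7.0, 20 mM NaCl, 6 mM MgCl2 and 100 μM AZT-TP or triphosphate analogue, 20 min at 37°C, for chain-terminator incorporation. Varying TTP then added for 10 min, followed by 500 μM Fe(NH4)2SO4 cleavage. Products resolved by denaturing gel electrophoresis.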

[13] = target: Human immunodeficiency virus type 1 reverse transcriptase (Human immunodeficiency virus 1) (UniProt Q72547); experiment: Induction of AZT-resistant HIV1 reverse transcriptase assessed as rate of ATP-mediated excision of chain-terminating nucleotides by phosphorimaging analysis
Method in brief: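 5'-32P-labelled DNA primer annealed 1:1.5 to 40-nt RNA template, then chain-terminated with AZT-TP or the triphosphate analogue. AZT-resistant RT and terminated template/primer (2:1) in 50 mM Tris-HCl pH 8.0, 50 mM KCl. Started with 6 mM MgCl2 and 3 mM pyrophosphatase-pretreated ATP, 37°C. Stopped at timed points with formamide/EDTA dye and resolved by denaturing gel.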

[14] = as §1; format: cell-based; conditions: CEM-SS cells

Compound	selectivity ratio [1]	EC50 [2]	Activity (CEM-SS [3])	Ratio EC50 [4]	CC50 (CEM-SS [5])	EC50 [6]	EC50 [7]	Activity [8]	EC50 [8]	Ratio EC50 [9]	inhibition at 10 µM [10]	IC50 [11]	Activity [12]	Activity [13]	CC50 at 144 h [14]
Cc1cn([C@H]2C[C@H](n3nncc3-c3cccc4ccccc34)[C@@H](CO)O2)c(=O)[nH]c1=O	910	0.067 µM	100%	9	61 µM	9.1 µM	0.6 µM	Dose-dependent effect	1 µM	0.6	83%	–	–	–	–
Cc1cn([C@H]2C[C@H](n3nncc3-c3cccc4ccccc34)[C@@H](COP(=O)(O)OP(=O)(O)OP(=O)(O)O)O2)c(=O)[nH]c1=O	–	–	–	–	–	–	–	–	–	–	–	3.7 µM	Active	0.0126 min⁻¹	–
Cc1cn([C@H]2C[C@H](N=[N+]=[N-])[C@@H](CO)O2)c(=O)[nH]c1=O [ZIDOVUDINE]	–	0.0053 µM	–	–	–	7.9 µM	0.12 µM	–	0.14 µM	–	–	–	Active	0.024 min⁻¹	> 1 µM
